These results are taken from ChEMBL document CHEMBL1124672, “A minor modification of residue 1 in potent vasopressin antagonists dramatically reduces agonist activity” (J Med Chem, 1989).

Numbered stars: 1 amine (or outer) side, 2 acyl side, 3 side chain; on linkers, the order of the positions; unused ones are H or OH. Bridge positions count the residues as written; N and C are the ends. Square brackets hold non-standard residues; d marks the D form. Peptide text beside a SMILES is read from it. X1 = O=C(CC1(S[*:2])CCCCC1)[*:1]

The subject of data set [1] is Canis familiaris. Description: Compound was tested for the maximum urine osmolality with a dose of 100 ug/kg compound in dog. Format: ADME, organism-based, Canis lupus familiaris. The following applies: in vivo, 0.1 mg/kg. The essentials:
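Adult female mongrel dogs, lightly restrained supine, food withheld 18 h, water-loaded (tap water 5% body weight by gavage). 3% dextrose infused intravenously until Uosm below 70 mOsm/kg H2O, then matched to urine output. After 20 min baseline, indomethacin 2 mg/kg load + 3 mg/kg per h for 20 min, then single i.v. bolus 100 µg/kg or vehicle. Uosm by freezing point depression, every 10 min for 3 h; maximum Uosm, mean ±SE.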

Data set [2] can be described thus: Compound was evaluated for inhibition of vasopressin-stimulated adenylate cyclase in human medullary preparation. In short, it runs like this:
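Human renal medullary tissue; inhibition of vasopressin-stimulated adenylate cyclase, reported as inhibition constant Ki.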

Another data set concerns Rattus norvegicus. Briefly: Effective dose of compound required to lower urine osmolality to 300 mOsm/kg H2O in rat. Type of data set: functional. In short, it runs like this: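 Hydropenic rat model. ED300 (µg/kg) is the dose reducing urine osmolality from hydropenic levels to plasma osmolality level, 300 mOsm/kg H2O.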
Data set [3] concerns Vasopressin V2 receptor (Sus scrofa). Briefly: Binding affinity of compound towards Vasopressin receptor by binding [3H]LVP to pig renal medullary preparation. The following applies: Renal medulla.
The subject of data set [4] is Canis familiaris. Briefly: Compound was tested for the maximum urine osmolality with a dose of 100 ug/kg compound in dog. Format: ADME, organism-based, Canis lupus familiaris. The following applies: in vivo, 0.1 mg/kg. In short, it runs like this: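 Adult female mongrel dogs, fasted 18 h with water allowed, hydrated orally with tap water (5% body weight), bladder-catheterized. 3% dextrose iv to baseline water diuresis (Uosm <70 mOsm/kg H2O). Indomethacin 2 mg/kg load + 3 mg/kg per h. Single iv bolus of 100 µg/kg peptide or vehicle. Uosm by freezing point depression every 10 min for 3 h; maximum value, mean ±SE.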

On to `CCOc1ccc(C[C@H]2NC(=O)CC3(CCCCC3)SSC[C@@H](C(=O)N3CCC[C@H]3C(=O)N[C@@H](CCCN=C(N)N)C(=O)NCC(N)=O)NC(=O)[C@H](CC(N)=O)NC(=O)[C@H](C(C)C)NC(=O)[C@H](Cc3ccccc3)NC2=O)cc1` ([dY](Et)FVNCPRG-NH2; linker N-5 via X1) [listing 1 of 2 here], for which the “Max Uosm” value with Canis familiaris [1] is listed as 1216 mOsmol kg-1. The affinity in data set [2], expressed as Ki, was 4.6 nM.
In the data set on Rattus norvegicus, `CCOc1ccc(C[C@@H]2NC(=O)CC3(CCC(C)CC3)SSC[C@H](C(=O)N[C@@H](CCCN=C(N)N)C(=O)N[C@@H](CCCN=C(N)N)C(N)=O)NC(=O)[C@H](CC(N)=O)NC(=O)[C@H](C(C)C)NC(=O)[C@H](Cc3ccccc3)NC2=O)cc1` (stereo partly specified) gave an ED300 of 0.046 mg/kg. The same compound yielded a K Bind in data set [3] of 4.2 nM. The “Max Uosm” value with Canis familiaris [1] is recorded as 103 mOsmol kg-1. The affinity in data set [2] corresponds to a Ki of 3.9 nM.
Turning to `CCOc1ccc(C[C@H]2NC(=O)CC3(CCC(C)CC3)SSC[C@@H](C(=O)N3CCC[C@H]3C(=O)N[C@@H](CCCN=C(N)N)C(N)=O)NC(=O)[C@H](CC(N)=O)NC(=O)[C@H](C(C)C)NC(=O)[C@H](Cc3ccccc3)NC2=O)cc1` (stereo in doubt; 3), in the data set with Rattus norvegicus, the ED300 was 0.022 mg/kg.
As to `CCOc1ccc(C[C@H]2NC(=O)CC3(CCCCC3)SSC[C@@H](C(=O)N3CCC[C@H]3C(=O)N[C@@H](CCCN=C(N)N)C(N)=O)NC(=O)[C@H](CC(N)=O)NC(=O)[C@H](C(C)C)NC(=O)[C@H](Cc3ccccc3)NC2=O)cc1` ([dY](Et)FVNCPR-NH2; linker N-5 via X1), the ED300 in the data set with Rattus norvegicus was found to be 0.015 mg/kg.
In the case of `CCOc1ccc(C[C@H]2NC(=O)CC3(CCC(C)CC3)SSC[C@@H](C(=O)N3CCC[C@H]3C(=O)N[C@@H](CCCN=C(N)N)C(N)=O)NC(=O)[C@H](CC(N)=O)NC(=O)[C@H](C(C)C)NC(=O)[C@H](Cc3ccccc3)NC2=O)cc1` (stereo in doubt; 2), the ED300 in the data set with Rattus norvegicus turned out to be 0.045 mg/kg.
For `CCOc1ccc(C[C@H]2NC(=O)CC3(CCC(C)CC3)SSC[C@@H](C(=O)N3CCC[C@H]3C(=O)N[C@@H](CCCN=C(N)N)C(=O)NCC(N)=O)NC(=O)[C@H](CC(N)=O)NC(=O)[C@H](C(C)C)NC(=O)[C@H](Cc3ccccc3)NC2=O)cc1` (stereo partly specified) [listing 1 of 2 here], the “Max Uosm” value in the data set on Canis familiaris [1] is 85 mOsmol kg-1. The compound also gave a Ki in data set [2] of 4.3 nM.
With `CCOc1ccc(C[C@H]2NC(=O)CC3(CCCCC3)SSC[C@@H](C(=O)N3CCC[C@H]3C(=O)N[C@@H](CCCN=C(N)N)C(=O)NCC(N)=O)NC(=O)[C@H](CC(N)=O)NC(=O)[C@H](C(C)C)NC(=O)[C@H](Cc3ccccc3)NC2=O)cc1` ([dY](Et)FVNCPRG-NH2; linker N-5 via X1) [listing 2 of 2 here], the ED300 in the data set with Rattus norvegicus was determined as 0.011 mg/kg.
Consider `CCOc1ccc(C[C@H]2NC(=O)CC3(CCCCC3)SSC[C@@H](C(=O)N3CCC[C@H]3C(=O)N[C@@H](CCCNC(=N)N)C(N)=O)NC(=O)[C@H](CC(N)=O)NC(=O)[C@H](C(C)C)NC(=O)[C@H](Cc3ccccc3)NC2=O)cc1` ([dY](Et)FVNCPR-NH2; linker N-5 via X1), for which, in the data set with Canis familiaris [1], the “Max Uosm” value is given as 1625 mOsmol kg-1. Moreover, the Ki in data set [2] stood at 3.6 nM.
For `CCOc1ccc(C[C@H]2NC(=O)CC3(CCC(C)CC3)SSC[C@@H](C(=O)N3CCC[C@H]3C(=O)N[C@@H](CCCN=C(N)N)C(=O)NCC(N)=O)NC(=O)[C@H](CC(N)=O)NC(=O)[C@H](C(C)C)NC(=O)[C@H](Cc3ccccc3)NC2=O)cc1` (stereo partly specified) [listing 2 of 2 here], the ED300 with Rattus norvegicus was found to be 0.025 mg/kg.
On to `CCOc1ccc(C[C@@H]2NC(=O)CC3(CCCCC3)SSC[C@H](C(=O)N[C@@H](CCCN=C(N)N)C(=O)N[C@@H](CCCN=C(N)N)C(N)=O)NC(=O)[C@@H](CC(N)=O)NC(=O)[C@H](C(C)C)NC(=O)[C@@H](Cc3ccccc3)NC2=O)cc1`, for which, in the data set with Rattus norvegicus, the ED300 was 0.0135 mg/kg. This compound registered a K Bind in data set [3] of 4.5 nM. For the same compound, the “Max Uosm” value with Canis familiaris [1] is 469 mOsmol kg-1. In data set [2], this compound had an inhibition constant Ki of 4.5 nM.
With `CCOc1ccc(C[C@H]2NC(=O)CC3(CCC(C)CC3)SSC[C@@H](C(=O)N3CCC[C@H]3C(=O)N[C@@H](CCCNC(=N)N)C(N)=O)NC(=O)[C@H](CC(N)=O)NC(=O)[C@H](C(C)C)NC(=O)[C@H](Cc3ccccc3)NC2=O)cc1` (stereo in doubt; 2), in the data set on Canis familiaris [4], the “Max Uosm” value came to 91 mOsmol kg-1.
On to `CCOc1ccc(C[C@H]2NC(=O)CC3(CCC(C)CC3)SSC[C@@H](C(=O)N3CCC[C@H]3C(=O)N[C@@H](CCCNC(=N)N)C(N)=O)NC(=O)[C@H](CC(N)=O)NC(=O)[C@H](C(C)C)NC(=O)[C@H](Cc3ccccc3)NC2=O)cc1` (stereo in doubt; 3), for which the “Max Uosm” value with Canis familiaris [1] is reported as 613 mOsmol kg-1.
